A short description of data set [1]: Toxicity in CD-1 mouse assessed as increase in body weight at 4 mg/kg, ip administered daily for 6 days. As to conditions: in vivo, 144 h, time 6 day. It counts as organism-based.
Data set [2] concerns Streptococcus pneumoniae. Nature of the data set: Antagonist activity against CSP1-mediated pneumolysin release in Streptococcus pneumoniae D39 assessed as inhibition of autolytic release of pneumolysin at 46 to 368 nM in presence of CSP1 by Western blot analysis. Particulars: filed as antagonist, dose 46-368 nM. A general note: Immunoblotting shows a protein as a band on a membrane.

Data set [3] in a line: Toxicity in CD-1 mouse assessed as appearance of lesions in kidney at 4 mg/kg, ip administered daily for 6 days by H and E staining based assay. It counts as organism-based. As to conditions: in vivo, 144 h, time 6 day.
Data set [4] in a line: Toxicity in Streptococcus pneumoniae TIGR4 infected CD-1 mouse model assessed as mortality at 4 mg/kg,iv measured after 72 hrs post. Particulars: in vivo. It counts as organism-based. Put shortly: (§1)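 Seven-week-old CD-1 mice, male and female, n=15 per cohort, isoflurane-anaesthetized, infected intranasally with D39 (4.5×10^6 CFU) or TIGR4 (1.07×10^6 CFU). Treated retro-orbitally i.v. with 4 mg/kg or PBS vehicle at 2 and 24 hpi; mortality monitored for 120 hpi.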

In data set [5] the test system is Erythrocyte. Nature of the data set: Hemolytic activity against sheep RBC assessed as hemolysis using compound treated Streptococcus pneumoniae TIGR4 cultured PLY supernatant at 46 to 368 nM incubated for 30 mins. As to conditions: 0.5 h, 0.368 µM, dose 46-368 nM. The class given is toxicity, cell-based, Ovis aries. The essentials:
(§2)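 Supernatants: centrifuged, 0.22 μm filtered, concentrated 50x, serially two-fold diluted, 10 mM DTT for 15 min at room temperature. Then mixed with 2% sheep RBC for 30 min at 37 °C; A541 of cleared supernatant read. HU = highest dilution giving 50% lysis. Triplicate.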

For data set [6], the system named is Streptococcus pneumoniae. Nature of the data set: Antibacterial activity against erythromycin-resistant Streptococcus pneumoniae D39 infected in CD-1 mouse assessed as reduction in bacterial burden in mouse spleen at 4 mg/kg,iv measured after 48 hrs post infection. It counts as functional, organism-based. The essentials: (§3)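 Seven-week-old CD-1 mice, male and female, n=10 per cohort, inoculated intranasally with a 1:1 mix of D39-rplL-ErmR and TIGR4-rplL-KanR (2.5×10^6 CFU each). Treated retro-orbitally i.v. with 4 mg/kg or PBS vehicle at 2 and 24 hpi; euthanized at 48 hpi. Lung and spleen homogenates were plated on THY with erythromycin (250 ng/mL) for D39 or […] for TIGR4.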

The nature of data set [7]: Toxicity in CD-1 mouse assessed as appearance of lesions in heart at 4 mg/kg, ip administered daily for 6 days by H and E staining based assay. As to conditions: in vivo, 144 h, time 6 day. The class given is organism-based.
The nature of data set [8]: Toxicity in Streptococcus pneumoniae D39 infected CD-1 mouse model assessed as mortality at 4 mg/kg,iv measured after 120 hrs post infection. The class given is organism-based. As to conditions: in vivo. Put shortly:
as §1

A short description of data set [9]: Toxicity in CD-1 mouse assessed as appearance of lesions in lung at 4 mg/kg, ip administered daily for 6 days by H and E staining based assay. The class given is organism-based. Particulars: in vivo, 144 h, time 6 day.
A short description of data set [10]: Toxicity in CD-1 mouse assessed as appearance of lesions in spleen at 4 mg/kg, ip administered daily for 6 days by H and E staining based assay. It counts as organism-based. As to conditions: in vivo, 144 h, time 6 day.
Data set [11] concerns Erythrocyte. Nature of the data set: Hemolytic activity against sheep RBC assessed as hemolysis using compound treated Streptococcus pneumoniae D39 cultured PLY supernatant at 46 to 368 nM incubated for 30 mins. It counts as toxicity, cell-based, Ovis aries. Particulars: 0.5 h, 0.368 µM, dose 46-368 nM. The essentials: as §2
In data set [12] the test system is Streptococcus pneumoniae. The data set can be described thus: Antibacterial activity against erythromycin-resistant Streptococcus pneumoniae D39 infected in CD-1 mouse assessed as reduction in bacterial burden in mouse lung at 4 mg/kg,iv measured after 48 hrs post infection. It counts as functional, organism-based. Put shortly: as §3
Data set [13] in a line: Toxicity in CD-1 mouse assessed as appearance of lesions in liver at 4 mg/kg, ip administered daily for 6 days by H and E staining based assay. As to conditions: in vivo, 144 h, time 6 day. The class given is organism-based.

This is an account of results in ChEMBL document CHEMBL5143675, “Attenuating the Streptococcus pneumoniae Competence Regulon Using Urea-Bridged Cyclic Dominant-Negative Competence-Stimulating Peptide Analogs” (J Med Chem, 2022).

Activity calls are given as the source filed them. The calls are words filed in the database; no cut-off is given here. *1 amine or outer side, *2 acyl side, *3 side chain or, on linkers, in order; H or OH if unused. Where a SMILES comes first, the peptide text is derived from it. Bridges are numbered along the chain shown (N, C = ends). [ ]: non-standard residue; d: D form. Dab = NCC[C@H](N)C(=O)O; CO = O=C([*:1])[*:2]

Take `CC[C@H](C)[C@H](NC(=O)[C@H](Cc1ccccc1)NC(=O)[C@@H]1CCNC(=O)NCC[C@H](NC(=O)[C@H](CO)NC(=O)[C@H](CC(C)C)NC(=O)[C@H](CCCNC(=N)N)NC(=O)[C@H](CCSC)NC(=O)[C@H](C)N)C(=O)N[C@@H](Cc2ccccc2)C(=O)N[C@@H](Cc2ccccc2)C(=O)N[C@@H](CCCNC(=N)N)C(=O)N1)C(=O)N[C@@H](CC(C)C)C(=O)N[C@@H](CCC(N)=O)C(=O)N[C@@H](CCCNC(=N)N)C(=O)N[C@@H](CCCCN)C(=O)N[C@@H](CCCCN)C(=O)O` (H-AMRLS[Dab]FFR[Dab]FILQRKK-OH; linker 6-10 via CO): the Activity entry in [1] is reported as “Non-Toxic”; in data set [3] it was “Non-Toxic”; in data set [5] it was “Toxic”; in data set [7] it was “Non-Toxic”; in [8], “Non-Toxic”; in data set [9] it was “Non-Toxic”. Moreover, the Activity entry in data set [10], in [11] and in data set [13] was “Non-Toxic” throughout. Moreover, the result in data set [2], in data set [6] and in data set [12] was Active. In data set [4], the mortality at 72 h amounted to 50%.

The mortality is the share of the test organisms that died.
